This passage reports IC50 results from ChEMBL document CHEMBL1250480, “Design, synthesis and qualitative structure-activity evaluations of novel hexahydropyrano[3,2-c][1,2]diazepin-3(4H)-one and tetrahydropyrano[3,2-b]pyrrol-2(1H)-one derivatives as anticancer agents” (Eur J Med Chem, 2010).

Assay type in all cases: functional, cell-based
In one assay the test system is HCT-116. The assay is described as follows: Cytotoxicity against human HCT116 cells after 48 hrs by SRB assay. To be noted: HCT-116, 48 h. The procedure, abridged: (§1)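 Cells grown in RPMI-1640 with 10% FBS and antibiotics at 37 °C, 5% CO2. Agents from fresh 1 mg/ml DMSO stocks were diluted in medium and applied for 48 h at 37 °C in triplicate wells. Cells were fixed with cold 50% TCA, stained with 0.4% SRB, and the dye solubilized in 10 mM Tris pH 10.5 before reading A570. IC50 is the concentration giving 50% reduction in net protein increase versus untreated cells, after blank correction. Values are the mean ± SEM of at least two independent runs.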

For another assay, the system named is SK-N-SH. In words: Cytotoxicity against human SK-N-SH cells after 48 hrs by SRB assay. The procedure, abridged: as §1
Another assay deals with SK-BR-3. The assay is described as follows: Cytotoxicity against human SK-BR-3 cells after 48 hrs by SRB assay. The following applies: SK-BR-3, 48 h. The method in brief: as §1
A further assay relates to DU-145. In words: Cytotoxicity against human DU145 cells after 48 hrs by SRB assay. The following applies: DU-145, 48 h. The method in brief:
as §1

A further assay has as its system A549. In words: Cytotoxicity against human A549 cells after 48 hrs by SRB assay. To be noted: A549, 48 h. The procedure, abridged: as §1

On to `CO[C@@H]1CC=C2NN(c3ccc(C)cc3)C(=O)CC[C@]2(c2ccccc2)O1`, for which the IC50 came to 2.5 µM in the assay with HCT-116; 1.7 µM in the assay with SK-N-SH; 2.7 µM in the assay on SK-BR-3; 2.2 µM in the assay on DU-145; 3.17 µM in the assay on A549.
On the same counts, the results for `CO[C@@H]1CC=C2NN(c3ccc([N+](=O)[O-])cc3)C(=O)CC[C@]2(c2ccccc2)O1` are 8.7 µM, 7.3 µM, 7.7 µM, 9.2 µM and 9.49 µM.
Consider `COc1cc(OC)cc(N2NC3=CC[C@@H](OC)O[C@@]3(c3ccccc3)CCC2=O)c1`, for which the IC50 in the assay on HCT-116 came out at 2.1 µM; with SK-N-SH, 3.2 µM; in the assay on SK-BR-3, 1.2 µM; in the assay with DU-145 it was 2.4 µM; in the assay on A549, 2.9 µM.
As to `CO[C@@H]1CC=C2NN(c3ccccn3)C(=O)CC[C@]2(c2ccccc2)O1`, the IC50 with HCT-116 was 1.4 µM; in the assay on SK-N-SH it was 2.1 µM; in the assay on SK-BR-3 it was 1.12 µM; in the assay with DU-145, 1.29 µM; with A549 it was 1.48 µM.
Take `CO[C@@H]1CC=C2NN(c3c[nH]c4ccccc34)C(=O)CC[C@]2(c2ccccc2)O1`: the IC50 in the assay with HCT-116 was 1.1 µM; with SK-N-SH, 1 µM; in the assay on SK-BR-3, 1.2 µM; in the assay on DU-145 it was 1.13 µM; in the assay with A549, 1.11 µM.
With `COc1ccc(N2NC3=CC[C@@H](OC)O[C@@]3(c3ccccc3)CCC2=O)cc1`, the IC50 came to 3.1 µM in the assay with HCT-116; 4.6 µM in the assay with SK-N-SH; 2.4 µM in the assay with SK-BR-3; 4.1 µM with DU-145; 5.1 µM with A549.
In the case of `CO[C@@H]1CC=C2NN(c3cc(Cl)cc(Cl)c3)C(=O)CC[C@]2(c2ccccc2)O1`, the IC50 came to 6.52 µM in the assay on HCT-116; 7.11 µM with SK-N-SH; 6.35 µM with SK-BR-3; 8.46 µM in the assay on DU-145; 6.13 µM in the assay with A549.
Consider `CO[C@@H]1CC=C2N(c3ccc(C)cc3)C(=O)C[C@]2(c2ccccc2)O1`, for which the IC50 in the assay with HCT-116 was 4.3 µM; in the assay on SK-N-SH, 3.5 µM; in the assay with SK-BR-3 it was 1.1 µM; with DU-145, 4.4 µM; in the assay on A549, 3.92 µM.
As for `CO[C@@H]1CC=C2N(c3ccc([N+](=O)[O-])cc3)C(=O)C[C@]2(c2ccccc2)O1`, the IC50 in the assay with HCT-116 amounted to 8 µM; in the assay with SK-N-SH, 9.4 µM; with SK-BR-3, 6.3 µM; in the assay with DU-145 it was 8.1 µM; in the assay on A549, 7.15 µM.
As to `COc1cc(OC)cc(N2C(=O)C[C@]3(c4ccccc4)O[C@H](OC)CC=C23)c1`, the IC50 amounted to 6.1 µM with HCT-116; 7.2 µM with SK-N-SH; 1.1 µM with SK-BR-3; 6.1 µM in the assay with DU-145; 4.11 µM in the assay with A549.
As for `CO[C@@H]1CC=C2N(c3ccccn3)C(=O)C[C@]2(c2ccccc2)O1`, the IC50 turned out to be 7.3 µM in the assay with HCT-116; 5.1 µM with SK-N-SH; 1.1 µM with SK-BR-3; 8.3 µM in the assay on DU-145; 6.11 µM in the assay on A549.
As for `CO[C@@H]1CC=C2N(c3ccc4[nH]ccc4c3)C(=O)C[C@]2(c2ccccc2)O1`, the IC50 in the assay on HCT-116 came to 5.3 µM; with SK-N-SH it was 4.4 µM; in the assay on SK-BR-3, 1.3 µM; in the assay with DU-145, 4.1 µM; in the assay on A549, 5.1 µM.
On the same counts, the results for `CO[C@@H]1CC=C2N(c3c[nH]c4ccccc34)C(=O)C[C@]2(c2ccccc2)O1` are 7.13 µM, 8.2 µM, 2.3 µM, 7.33 µM and 5.2 µM.
As for `CO[C@@H]1CC=C2N(c3cc(Cl)cc(Cl)c3)C(=O)C[C@]2(c2ccccc2)O1`, the IC50 was 11.2 µM in the assay on HCT-116; 9.67 µM in the assay with SK-N-SH; 6.54 µM with SK-BR-3; 8.17 µM in the assay on DU-145; 7.53 µM in the assay with A549.
